Results published in ChEMBL document CHEMBL2440018 (J Med Chem, 2013).
Active and inactive are the calls of the source. The rule behind the calls is not given here.

What was measured:
[1] = target: T1, Matrilysin (Homo sapiens) (UniProt P09237); assay: Inhibition of human recombinant MMP-7 at 50 uM by fluorescence spectrophotometric analysis relative to control
T1 sequence (whole entry): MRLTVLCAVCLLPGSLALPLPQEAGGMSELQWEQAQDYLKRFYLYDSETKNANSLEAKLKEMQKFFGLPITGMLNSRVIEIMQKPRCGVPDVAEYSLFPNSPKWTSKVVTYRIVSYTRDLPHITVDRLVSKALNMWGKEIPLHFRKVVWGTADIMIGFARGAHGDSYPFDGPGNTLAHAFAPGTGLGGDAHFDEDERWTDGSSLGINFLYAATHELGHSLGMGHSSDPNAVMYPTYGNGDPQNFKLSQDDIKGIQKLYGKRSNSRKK

[2] = target: Stromelysin-1 (Homo sapiens) (UniProt P08254); assay: Inhibition of human recombinant MMP-3 catalytic domain at 50 uM by fluorescence spectrophotometric analysis relative to control
[3] = target: T2, Matrix metalloproteinase-14 (Homo sapiens, UniProt P50281); assay: Inhibition of human recombinant MMP-14 catalytic domain using MOCAcPLGLA2pr(Dnp)AR-NH2 as substrate by fluorescence spectrophotometric analysis
[4] = target: MMP-2/MMP-9 (Homo sapiens) (UniProt P08253+P14780); assay: Selectivity ratio of Ki for human recombinant MMP-9 catalytic domain to Ki for human recombinant MMP-2
[5] = target: T3, Matrix metalloproteinase-9 (Homo sapiens, UniProt P14780); assay: Inhibition of human recombinant MMP-9 catalytic domain using MOCAcPLGLA2pr(Dnp)AR-NH2 as substrate by fluorescence spectrophotometric analysis
T3 sequence (P14780 whole entry, the tested form may be a part): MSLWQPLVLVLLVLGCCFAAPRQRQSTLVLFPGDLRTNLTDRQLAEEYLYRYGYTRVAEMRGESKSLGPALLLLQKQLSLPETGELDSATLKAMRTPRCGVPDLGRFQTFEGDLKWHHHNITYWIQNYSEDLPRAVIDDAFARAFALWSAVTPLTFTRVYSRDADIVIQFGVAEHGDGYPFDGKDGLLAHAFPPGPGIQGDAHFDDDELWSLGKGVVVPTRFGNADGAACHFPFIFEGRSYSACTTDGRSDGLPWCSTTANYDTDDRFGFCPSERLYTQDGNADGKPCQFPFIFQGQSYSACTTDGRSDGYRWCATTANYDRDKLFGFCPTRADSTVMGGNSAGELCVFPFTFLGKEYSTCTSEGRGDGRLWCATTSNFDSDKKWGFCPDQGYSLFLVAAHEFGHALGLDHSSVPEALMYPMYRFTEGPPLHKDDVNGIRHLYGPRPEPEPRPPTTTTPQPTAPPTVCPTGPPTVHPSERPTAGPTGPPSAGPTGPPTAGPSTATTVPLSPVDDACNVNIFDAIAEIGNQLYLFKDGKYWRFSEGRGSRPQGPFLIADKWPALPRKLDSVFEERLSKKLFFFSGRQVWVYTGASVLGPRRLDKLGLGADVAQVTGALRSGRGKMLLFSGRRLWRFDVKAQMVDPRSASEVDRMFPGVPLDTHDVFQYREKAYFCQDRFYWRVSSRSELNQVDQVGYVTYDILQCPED

[6] = target: T4, Interstitial collagenase (Homo sapiens) (UniProt P03956); assay: Inhibition of human recombinant MMP-1 catalytic domain at 50 uM by fluorescence spectrophotometric analysis relative to control
T4 sequence (whole entry): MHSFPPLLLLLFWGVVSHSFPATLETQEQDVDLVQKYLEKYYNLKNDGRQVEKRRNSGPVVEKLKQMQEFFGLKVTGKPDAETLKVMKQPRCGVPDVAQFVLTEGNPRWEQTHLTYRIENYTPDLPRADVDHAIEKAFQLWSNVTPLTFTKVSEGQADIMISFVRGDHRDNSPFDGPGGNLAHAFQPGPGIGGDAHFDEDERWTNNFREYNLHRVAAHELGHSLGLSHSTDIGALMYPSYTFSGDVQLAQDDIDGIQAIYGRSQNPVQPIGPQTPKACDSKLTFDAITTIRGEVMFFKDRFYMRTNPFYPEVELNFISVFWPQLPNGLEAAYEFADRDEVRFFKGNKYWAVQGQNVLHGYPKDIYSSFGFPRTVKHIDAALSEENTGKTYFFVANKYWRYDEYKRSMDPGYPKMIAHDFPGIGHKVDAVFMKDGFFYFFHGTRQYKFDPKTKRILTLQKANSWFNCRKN

[7] = target: 72 kDa type IV collagenase (Homo sapiens, UniProt P08253); assay: Inhibition of human recombinant MMP-2 using MOCAcPLGLA2pr(Dnp)AR-NH2 as substrate by fluorescence spectrophotometric analysis
Chain of 72 kDa type IV collagenase (P08253 whole entry): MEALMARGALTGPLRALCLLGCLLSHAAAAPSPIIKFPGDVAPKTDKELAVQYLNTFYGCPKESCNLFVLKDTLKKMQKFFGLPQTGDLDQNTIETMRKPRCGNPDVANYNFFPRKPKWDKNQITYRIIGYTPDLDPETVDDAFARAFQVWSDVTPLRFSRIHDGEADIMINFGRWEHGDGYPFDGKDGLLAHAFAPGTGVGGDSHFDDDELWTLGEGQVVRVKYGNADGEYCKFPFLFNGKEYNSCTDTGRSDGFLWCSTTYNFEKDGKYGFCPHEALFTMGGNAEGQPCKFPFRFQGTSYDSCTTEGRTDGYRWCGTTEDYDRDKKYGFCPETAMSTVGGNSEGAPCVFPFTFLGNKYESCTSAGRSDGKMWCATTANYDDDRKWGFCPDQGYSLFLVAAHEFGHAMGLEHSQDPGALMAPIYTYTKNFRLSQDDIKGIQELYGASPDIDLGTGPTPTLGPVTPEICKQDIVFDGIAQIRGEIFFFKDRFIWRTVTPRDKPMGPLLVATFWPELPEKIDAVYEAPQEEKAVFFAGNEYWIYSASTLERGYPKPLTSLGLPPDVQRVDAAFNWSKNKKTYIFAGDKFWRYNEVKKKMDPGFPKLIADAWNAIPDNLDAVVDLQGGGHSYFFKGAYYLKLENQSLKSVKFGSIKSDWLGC

Liver [8] = assay: Metabolic stability in rat liver S9 fraction assessed as formation of 4-(4-(thiiran-2-ylmethylsulfonyl)phenoxy)phenol after 5 mins by reversed-phase LC/MS analysis; assay type: ADME, subcellular; conditions: s9, 5 min
Summary of the method: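 Male rat liver S9 (1.0 mg) incubated with 10 μM compound (final) and 0.5 mM NADPH (final) in 50 mM potassium phosphate, pH 7.4, 37 °C. Aliquots taken at several time points. Reactions quenched with one volume acetonitrile containing internal standard, centrifuged, supernatant run on reversed-phase UPLC/ESI-MRM. Quantified by peak area ratio to internal standard.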

Homo sapiens = species: Homo sapiens; assay: Selectivity ratio of Ki for human recombinant MMP-8 catalytic domain to Ki for human recombinant MMP-2
[9] = target: T3, Matrix metalloproteinase-9; assay: Inhibition of human recombinant MMP-9 catalytic domain using MOCAcPLGLA2pr(Dnp)AR-NH2 as substrate at 50 uM by fluorescence spectrophotometric analysis relative to control
[10] = target: MMP-2/MMP-14 (Homo sapiens) (UniProt P50281+P08253); assay: Selectivity ratio of Ki for human recombinant MMP-14 catalytic domain to Ki for human recombinant MMP-2
[11] = target: T2, Matrix metalloproteinase-14; assay: Inhibition of human recombinant MMP-14 catalytic domain using MOCAcPLGLA2pr(Dnp)AR-NH2 as substrate at 50 uM by fluorescence spectrophotometric analysis relative to control
Liver [12] = assay: Elimination half life in rat liver S9 fraction at 10 uM by reversed-phase UPLC/ESI-MRM analysis; assay type: ADME, subcellular; conditions: s9, 10 µM
Summary of the method: (§1)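 Male rat liver S9 (1.0 mg) with 0.5 mM NADPH and 10 µM compound (both final) in 50 mM potassium phosphate, pH 7.4, at 37 °C, sampled over time. Aliquots were stopped with acetonitrile containing internal standard, and the supernatant was run by UPLC/ESI-MRM. Half-lives used first-order kinetics on peak-area ratios to internal standard.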

Liver [13] = assay: Primary phase half life in rat liver S9 fraction at 10 uM by reversed-phase UPLC/ESI-MRM analysis; assay type: ADME, subcellular; conditions: s9, 10 µM; summary of the method: as §1
Plasma [14] = assay: Elimination half life in C57Bl/6J mouse plasma at 25 mg/kg, sc; assay type: ADME, organism-based; design: dose 25 mg/kg, route subcutaneous; conditions: in vivo
Summary of the method: (§2)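 Mice were dosed sc once at 25 mg/kg; plasma and perfused brain (n = 3 per time point) were quantified by UPLC/ESI-MRM. AUC0-last came from the mean concentration-time curve by the trapezoidal rule, and AUC0-∞ = AUC0-last + Clast/k. α and β half-lives came from linear regression on the linear portion of the concentration-time data, with t1/2 = ln2/k.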

[15] = Plasma concentration in C57Bl/6J mouse at 25 mg/kg, sc measured at 5 hrs by reversed phase UPLC/ESI-MRM analysis; assay type: ADME, organism-based; design: dose 25 mg/kg, route subcutaneous
Summary of the method: (§3)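 Female C57Bl/6J mice (6–8 weeks, 16–19 g) received a single 100 µL sc dose equivalent to 25 mg/kg, in 10% DMSO/25% Tween 80/65% water or 80% propylene glycol/20% DMSO. Terminal heparinised vena cava blood gave plasma, and saline-perfused whole brain was taken; n = 3 per time point. Acetonitrile extracts with internal standard were run by UPLC/ESI-MRM against matrix calibration curves, linear 0.05–5 µM.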

Plasma [16] = assay: AUC (0 to last) in C57Bl/6J mouse plasma at 25 mg/kg, sc; assay type: ADME, organism-based; design: time 0 - last, dose 25 mg/kg, route subcutaneous; conditions: in vivo; summary of the method: as §2
Brain [17] = assay: Elimination half life in C57Bl/6J mouse brain at 25 mg/kg, sc; assay type: ADME, organism-based; design: dose 25 mg/kg, route subcutaneous; conditions: in vivo; summary of the method: as §2
[18] = Primary phase half life in C57Bl/6J mouse plasma at 25 mg/kg, sc; assay type: ADME, organism-based; design: dose 25 mg/kg, route subcutaneous; conditions: read-out: alphat1/2; summary of the method: as §2
Brain [19] = assay: Drug uptake in C57Bl/6J mouse brain measured per mg of tissue at 25 mg/kg, sc measured at 5 hrs by reversed phase UPLC/ESI-MRM analysis; assay type: ADME, organism-based; design: dose 25 mg/kg, route subcutaneous; conditions: in vivo; summary of the method: as §3
Plasma [20] = assay: Plasma concentration in C57Bl/6J mouse at 25 mg/kg, sc measured at 10 mins by reversed phase UPLC/ESI-MRM analysis; assay type: ADME, organism-based; design: dose 25 mg/kg, route subcutaneous; conditions: in vivo; summary of the method: as §3
Liver [21] = assay: Half life in rat liver S9 fraction at 10 uM by reversed-phase UPLC/ESI-MRM analysis; assay type: ADME, subcellular; conditions: s9, 10 µM; summary of the method: as §1
Brain [22] = assay: AUC (0 to infinity) in C57Bl/6J mouse brain at 25 mg/kg, sc; assay type: ADME, organism-based; design: time infinity, dose 25 mg/kg, route subcutaneous; conditions: in vivo; summary of the method: as §2
Brain [23] = assay: Metabolic stability in C57Bl/6J mouse brain assessed as formation of ND-322 at 25 mg/kg, sc measured at 10 to 300 mins; assay type: ADME, organism-based; design: dose 25 mg/kg, route subcutaneous; conditions: in vivo; summary of the method: as §3
Brain [24] = assay: Drug uptake in C57Bl/6J mouse brain at 25 mg/kg, sc measured at 10 mins by reversed phase UPLC/ESI-MRM analysis; assay type: ADME, organism-based; design: dose 25 mg/kg, route subcutaneous; conditions: in vivo; summary of the method: as §3
Plasma [25] = assay: Metabolic stability in C57Bl/6J mouse plasma assessed as formation of ND-322 at 25 mg/kg, sc measured at 10 to 300 mins; assay type: ADME, organism-based; design: dose 25 mg/kg, route subcutaneous; conditions: in vivo; summary of the method: as §3
[26] = Primary phase half life in C57Bl/6J mouse brain at 25 mg/kg, sc; assay type: ADME, organism-based; design: dose 25 mg/kg, route subcutaneous; conditions: read-out: alphat1/2; summary of the method: as §2
[27] = Ratio of AUC in brain to plasma in C57Bl/6J mouse at 25 mg/kg, sc; assay type: ADME, organism-based; design: dose 25 mg/kg, route subcutaneous; conditions: brain and plasma, read-out: Ratio AUC
Brain [28] = assay: AUC (0 to last) in C57Bl/6J mouse brain at 25 mg/kg, sc; assay type: ADME, organism-based; design: dose 25 mg/kg, route subcutaneous; conditions: in vivo; summary of the method: as §2
Neutrophil collagenase = Neutrophil collagenase (Homo sapiens, UniProt P22894); assay: Inhibition of human recombinant MMP-8 catalytic domain using […] as substrate by fluorescence spectrophotometric analysis
Chain of Neutrophil collagenase (P22894 whole entry, the tested form may be a part): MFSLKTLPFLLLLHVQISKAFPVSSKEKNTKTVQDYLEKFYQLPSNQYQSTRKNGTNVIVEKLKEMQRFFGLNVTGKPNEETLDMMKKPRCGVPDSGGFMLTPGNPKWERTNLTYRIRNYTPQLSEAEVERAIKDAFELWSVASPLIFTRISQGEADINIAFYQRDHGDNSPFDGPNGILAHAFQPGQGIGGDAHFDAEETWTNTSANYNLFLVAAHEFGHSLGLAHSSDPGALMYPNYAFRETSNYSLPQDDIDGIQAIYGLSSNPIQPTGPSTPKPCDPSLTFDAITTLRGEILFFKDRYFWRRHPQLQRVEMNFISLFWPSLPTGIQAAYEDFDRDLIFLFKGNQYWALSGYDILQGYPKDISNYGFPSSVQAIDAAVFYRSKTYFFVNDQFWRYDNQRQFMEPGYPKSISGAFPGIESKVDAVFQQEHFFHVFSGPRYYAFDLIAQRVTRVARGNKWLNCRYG

Plasma [29] = assay: AUC (0 to infinity) in C57Bl/6J mouse plasma at 25 mg/kg, sc; assay type: ADME, organism-based; design: time infinity, dose 25 mg/kg, route subcutaneous; conditions: in vivo; summary of the method: as §2
[30] = target: Stromelysin-1 (Homo sapiens) (UniProt P08254); assay: Inhibition of human recombinant MMP-3 catalytic domain at 30 uM by fluorescence spectrophotometric analysis relative to control

SMILES	inhibition [1]	inhibition [2]	Ki [3] [µM]	Ratio Ki [4]	Ki [5] [µM]	inhibition [6]	Ki [7] [µM]	Ratio Ki (Homo sapiens)	Ratio Ki [10]	also measured
CCCOC(=O)Oc1ccc(Oc2ccc(S(=O)(=O)CC3CS3)cc2)cc1 (stereo unspecified)	10%	29%	2.8	2	1	inactive	0.31			
CCCOC(=O)Nc1ccc(Oc2ccc(S(=O)(=O)CC3CS3)cc2)cc1 (stereo unspecified)	inactive	27%	2.1	2	1.1	inactive	0.49			
CCOC(=O)Oc1ccc(Oc2ccc(S(=O)(=O)CC3CS3)cc2)cc1 (stereo unspecified)	9%	39%	2.7	2		inactive	0.23			Stability (Liver [8]): Unstable
CC(C)NC(=O)Nc1ccc(Oc2ccc(S(=O)(=O)CC3CS3)cc2)cc1 (stereo unspecified)	6%	4%		20		inactive	0.42	20	20	inhibition [9]: 26%; inhibition [11]: 37%
Nc1ccc(Oc2ccc(S(=O)(=O)CC3CS3)cc2)cc1 (stereo unspecified)										beta t1/2 (Liver [12]): 59 min; alphat1/2 (Liver [13]): 14 min
CCNC(=O)Nc1ccc(Oc2ccc(S(=O)(=O)CC3CS3)cc2)cc1 (stereo unspecified)	7%	inactive		20		inactive	0.44	20	20	beta t1/2 (Plasma [14]): 61.9 min; concentration at 5 h [15]: 70.4 nM; AUClast (Plasma [16]): 181 µM·min; inhibition [9]: 28%; beta t1/2 (Brain [17]): 204 min; half-life [18]: 8.38 min; Drug uptake (Brain [19]): 0.0133 pmol; Drug uptake (Plasma [20]): Active; t1/2 (Liver [21]): 40.7 min; AUC (Brain [22]): 13.8 pmol·min/mg; Stability (Brain [23]): Stable; inhibition [11]: 17%; Drug uptake (Brain [24]): Active; Stability (Plasma [25]): Stable; half-life [26]: 18.2 min; Kp [27]: 0.0738; AUClast (Brain [28]): 9.86 pmol·min/mg; Ki (Neutrophil collagenase): 17 µM; AUC (Plasma [29]): 187 µM·min
CCCNC(=O)Nc1ccc(Oc2ccc(S(=O)(=O)CC3CS3)cc2)cc1 (stereo unspecified)	inactive	18%		20		inactive	0.56	20	20	inhibition [9]: 7%; inhibition [11]: 8%
CNC(=O)Nc1ccc(Oc2ccc(S(=O)(=O)CC3CS3)cc2)cc1 (stereo unspecified)	8%	21%	19	20	9.9	inactive	0.24	20	20	
CNC(=O)Oc1ccc(Oc2ccc(S(=O)(=O)CC3CS3)cc2)cc1 (stereo unspecified)	6%	30%	12	20	10	8%	0.39	20	20	
CCCNC(=O)Oc1ccc(Oc2ccc(S(=O)(=O)CC3CS3)cc2)cc1 (stereo unspecified)	2%	38%	27	20	52	inactive	0.76	20	20	
O=S(=O)(CC1CS1)c1ccc(Oc2ccc(O)cc2)cc1 (stereo unspecified)										t1/2 (Liver [21]): 23.5 min
CC(C)NC(=O)Oc1ccc(Oc2ccc(S(=O)(=O)CC3CS3)cc2)cc1 (stereo unspecified)	inactive	3%		20		inactive	0.69	20	20	inhibition [9]: 22%; inhibition [11]: 30%
CC(C)OC(=O)Nc1ccc(Oc2ccc(S(=O)(=O)CC3CS3)cc2)cc1 (stereo unspecified)	inactive	inactive	2.5	2	2.7	inactive	0.68			
CC(C)OC(=O)Oc1ccc(Oc2ccc(S(=O)(=O)CC3CS3)cc2)cc1 (stereo unspecified)	13%	9%	3	2	1.3	inactive	0.48			
COC(=O)Oc1ccc(Oc2ccc(S(=O)(=O)CC3CS3)cc2)cc1 (stereo unspecified)	11%		2.4	2	0.23	7%	0.16			inhibition [30]: 31%
CCOC(=O)Nc1ccc(Oc2ccc(S(=O)(=O)CC3CS3)cc2)cc1 (stereo unspecified)	inactive	37%	1.9			inactive	0.29			t1/2 (Liver [21]): 24.8 min
